Measurements from ChEMBL document CHEMBL1177643, “Synthesis, DNA-binding ability and anticancer activity of benzothiazole/benzoxazole-pyrrolo[2,1-c][1,4]benzodiazepine conjugates” (Bioorg Med Chem, 2010).

Key:
Assay type in all cases: functional
LOX IMVI = assay: Growth inhibition of human LOXIMVI cells after 48 hrs by sulforhodamine B assay
Outline: (§1)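 Panel of 60 human cancer cell lines; for each compound, dose–response curves per cell line measured at a minimum of five concentrations at 10-fold dilutions. Cells exposed continuously to drug for 48 h, and growth was read out by sulforhodamine B staining.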

SNB-75 = assay: Growth inhibition of human SNB75 cells after 48 hrs by sulforhodamine B assay; conditions: SNB-75, 48 h; outline: as §1
MCF7 = assay: Growth inhibition of human MCF7 cells after 48 hrs by sulforhodamine B assay; conditions: MCF7, 48 h; outline: as §1
M14 = assay: Growth inhibition of human M14 cells after 48 hrs by sulforhodamine B assay; conditions: M14, 48 h; outline: as §1
OVCAR-8 = assay: Growth inhibition of human OVCAR8 cells after 48 hrs by sulforhodamine B assay; conditions: OVCAR-8, 48 h; outline: as §1
SF-268 = assay: Growth inhibition of human SF268 cells after 48 hrs by sulforhodamine B assay; conditions: SF-268, 48 h; outline: as §1
HCT-116 = assay: Growth inhibition of human HCT116 cells after 48 hrs by sulforhodamine B assay; conditions: HCT-116, 48 h; outline: as §1
A-375 [1] = assay: Cell cycle arrest in human A375 cells assessed as accumulation at G0 phase at 2 uM after 24 hrs using propidium iodide staining by flow cytometry
Outline: (§2)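 A375 cells (5×10^5) grown 24 h, then exposed to compound 24 h (DMSO control). Trypsin–EDTA harvest, fixed in ice-cold 70% ethanol at 4 °C 30 min, RNase A 37 °C 30 min, propidium iodide staining. DNA content measured by flow cytometry on 20,000 events, gated as sub-G1/G0, G1, S and G2/M.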

SNB-19 = assay: Growth inhibition of human SNB19 cells after 48 hrs by sulforhodamine B assay; conditions: SNB-19, 48 h; outline: as §1
ACHN = assay: Growth inhibition of human ACHN cells after 48 hrs by sulforhodamine B assay
Outline: (§3)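 Dose–response in each cell line over at least five concentrations at 10-fold dilutions, with 48 h continuous exposure and sulforhodamine B read-out.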

U-251 = assay: Growth inhibition of human U251 cells after 48 hrs by sulforhodamine B assay; conditions: U-251, 48 h; outline: as §1
Malme-3M = assay: Growth inhibition of human MALME-3M cells after 48 hrs by sulforhodamine B assay; outline: as §1
A-375 [2] = assay: Cell cycle arrest in human A375 cells assessed as accumulation at G1 phase at 2 uM after 24 hrs using propidium iodide staining by flow cytometry; outline: as §2
MDA-MB-435 = assay: Growth inhibition of human MDA-MB-435 cells after 48 hrs by sulforhodamine B assay; conditions: MDA-MB-435, 48 h; outline: as §1
A498 = assay: Growth inhibition of human A498 cells after 48 hrs by sulforhodamine B assay; conditions: A498, 48 h; outline: as §3
NCI-H522 = assay: Growth inhibition of human NCI-H522 cells after 48 hrs by sulforhodamine B assay; conditions: NCI-H522, 48 h; outline: as §1
HOP-92 = assay: Growth inhibition of human HOP92 cells after 48 hrs by sulforhodamine B assay; conditions: HOP-92, 48 h; outline: as §1
MDA-MB-231 = assay: Growth inhibition of human MDA-MB-231 cells after 48 hrs by sulforhodamine B assay; conditions: MDA-MB-231, 48 h; outline: as §1
Hs-578T = assay: Growth inhibition of human Hs 578T cells after 48 hrs by sulforhodamine B assay; outline: as §1
IGROV-1 = assay: Growth inhibition of human IGROV1 cells after 48 hrs by sulforhodamine B assay; conditions: IGROV-1, 48 h; outline: as §1
A-375 [3] = assay: Cell cycle arrest in human A375 cells assessed as accumulation at G0/G1 phase at 2 uM after 24 hrs using propidium iodide staining by flow cytometry; outline: as §2
OVCAR-3 = assay: Growth inhibition of human OVCAR-3 cells after 48 hrs by sulforhodamine B assay; conditions: OVCAR-3, 48 h; outline: as §1
RXF 393 = assay: Growth inhibition of human RXF393 cells after 48 hrs by sulforhodamine B assay; conditions: RXF 393, 48 h; outline: as §1
MOLT-4 = assay: Growth inhibition of human MOLT4 cells after 48 hrs by sulforhodamine B assay; conditions: MOLT-4, 48 h; outline: as §1
HT-29 = assay: Growth inhibition of human HT-29 cells after 48 hrs by sulforhodamine B assay; conditions: HT-29, 48 h; outline: as §1
NCI-H460 = assay: Growth inhibition of human NCI-H460 cells after 48 hrs by sulforhodamine B assay; conditions: NCI-H460, 48 h; outline: as §1
HL-60 = assay: Growth inhibition of human HL-60(TB) cells after 48 hrs by sulforhodamine B assay; conditions: HL-60, 48 h; outline: as §1
OVCAR-5 = assay: Growth inhibition of human OVCAR5 cells after 48 hrs by sulforhodamine B assay; conditions: OVCAR-5, 48 h; outline: as §1
K562 = assay: Growth inhibition of human K562 cells after 48 hrs by sulforhodamine B assay; conditions: K562, 48 h; outline: as §1
HCC 2998 = assay: Growth inhibition of human HCC2998 cells after 48 hrs by sulforhodamine B assay; conditions: HCC 2998, 48 h; outline: as §1
PC-3 = assay: Growth inhibition of human PC3 cells after 48 hrs by sulforhodamine B assay; conditions: PC-3, 48 h; outline: as §1
SF-295 = assay: Growth inhibition of human SF295 cells after 48 hrs by sulforhodamine B assay; conditions: SF-295, 48 h; outline: as §1
[4] = Growth inhibition of human […] cells after 48 hrs by sulforhodamine B assay; outline: as §1
CAKI-1 = assay: Growth inhibition of human Caki1 cells after 48 hrs by sulforhodamine B assay; conditions: CAKI-1, 48 h; outline: as §3
SK-MEL-2 = assay: Growth inhibition of human SK-MEL-2 cells after 48 hrs by sulforhodamine B assay; conditions: SK-MEL-2, 48 h; outline: as §1
CCRF-CEM = assay: Growth inhibition of human CCRF-CEM cells after 48 hrs by sulforhodamine B assay; outline: as §3
NCI/ADR-RES = assay: Growth inhibition of human NCI/ADR-RES cells after 48 hrs by sulforhodamine B assay; outline: as §1
NCI-H322M = assay: Growth inhibition of human NCI-H322M cells after 48 hrs by sulforhodamine B assay; outline: as §1
SK-OV-3 = assay: Growth inhibition of human SKOV3 cells after 48 hrs by sulforhodamine B assay; conditions: SK-OV-3, 48 h; outline: as §1
SK-MEL-5 = assay: Growth inhibition of human SK-MEL-5 cells after 48 hrs by sulforhodamine B assay; conditions: SK-MEL-5, 48 h; outline: as §1
SK-MEL-28 = assay: Growth inhibition of human SK-MEL-28 cells after 48 hrs by sulforhodamine B assay; conditions: SK-MEL-28, 48 h; outline: as §1
UO-31 = assay: Growth inhibition of human UO31 cells after 48 hrs by sulforhodamine B assay; conditions: UO-31, 48 h; outline: as §1
BT-549 = assay: Growth inhibition of human BT549 cells after 48 hrs by sulforhodamine B assay; conditions: BT-549, 48 h; outline: as §3
A-375 [5] = assay: Cell cycle arrest in human A375 cells assessed as accumulation at S phase at 2 uM after 24 hrs using propidium iodide staining by flow cytometry; outline: as §2
HOP-62 = assay: Growth inhibition of human HOP62 cells after 48 hrs by sulforhodamine B assay; conditions: HOP-62, 48 h; outline: as §1

COc1cc2c(cc1OCCCCC(=O)Nc1ccc(-c3nc4ccccc4s3)cc1)N=C[C@@H]1CCCN1C2=O
GI50 (LOX IMVI): 1550 nM | GI50 (SNB-75): 1820 nM | GI50 (MCF7): 724 nM | GI50 (M14): 1550 nM | GI50 (OVCAR-8): 1550 nM | GI50 (SF-268): 2040 nM | GI50 (HCT-116): 1860 nM | Activity (A-375 [1]): 15.1% | GI50 (SNB-19): 2690 nM | GI50 (ACHN): 3020 nM | GI50 (U-251): 1910 nM | GI50 (Malme-3M): 1910 nM | Activity (A-375 [2]): 73.34% | GI50 (MDA-MB-435): 1780 nM | GI50 (A498): 1860 nM | GI50 (NCI-H522): 977 nM | GI50 (HOP-92): 1740 nM | GI50 (MDA-MB-231): 2090 nM | GI50 (Hs-578T): 2750 nM | GI50 (IGROV-1): 692 nM | Activity (A-375 [3]): 88.44% | GI50 (OVCAR-3): 1860 nM | GI50 (RXF 393): 1620 nM | GI50 (MOLT-4): 1620 nM | GI50 (HT-29): 2140 nM | GI50 (NCI-H460): 1660 nM | GI50 (HL-60): 1780 nM | GI50 (OVCAR-5): 3550 nM | GI50 (K562): 1740 nM | GI50 (HCC 2998): 1580 nM | GI50 (PC-3): 2040 nM | GI50 (SF-295): 550 nM | GI50 [4]: 1450 nM | GI50 (CAKI-1): 2190 nM | GI50 (SK-MEL-2): 1950 nM | GI50 (CCRF-CEM): 1200 nM | GI50 (NCI/ADR-RES): 11000 nM | GI50 (NCI-H322M): 2820 nM | GI50 (SK-OV-3): 4470 nM | GI50 (SK-MEL-5): 1780 nM | GI50 (SK-MEL-28): 2240 nM | GI50 (UO-31): 1660 nM | GI50 (BT-549): 1120 nM | Activity (A-375 [5]): 6.15% | GI50 (HOP-62): 2450 nM

COc1cc(-c2nc3ccccc3s2)ccc1OCCCCOc1cc2c(cc1OC)C(=O)N1CCC[C@H]1C=N2
GI50 (LOX IMVI): 724 nM | GI50 (SNB-75): 1230 nM | GI50 (MCF7): 407 nM | GI50 (M14): 1230 nM | GI50 (OVCAR-8): 1780 nM | GI50 (SF-268): 1230 nM | GI50 (HCT-116): 525 nM | Activity (A-375 [1]): 20.86% | GI50 (SNB-19): 1620 nM | GI50 (ACHN): 776 nM | GI50 (U-251): 417 nM | GI50 (Malme-3M): 1550 nM | Activity (A-375 [2]): 69.69% | GI50 (MDA-MB-435): 1350 nM | GI50 (A498): 1620 nM | GI50 (NCI-H522): 550 nM | GI50 (HOP-92): 263 nM | GI50 (MDA-MB-231): 525 nM | GI50 (Hs-578T): 1020 nM | GI50 (IGROV-1): 3090 nM | Activity (A-375 [3]): 90.55% | GI50 (OVCAR-3): 724 nM | GI50 (RXF 393): 240 nM | GI50 (MOLT-4): 676 nM | GI50 (HT-29): 537 nM | GI50 (NCI-H460): 646 nM | GI50 (HL-60): 513 nM | GI50 (OVCAR-5): 501 nM | GI50 (K562): 339 nM | GI50 (HCC 2998): 646 nM | GI50 (PC-3): 407 nM | GI50 (SF-295): 1910 nM | GI50 [4]: 309 nM | GI50 (CAKI-1): 575 nM | GI50 (SK-MEL-2): 1230 nM | GI50 (CCRF-CEM): 339 nM | GI50 (NCI/ADR-RES): 1910 nM | GI50 (NCI-H322M): 2570 nM | GI50 (SK-OV-3): 2400 nM | GI50 (SK-MEL-5): 407 nM | GI50 (SK-MEL-28): 2140 nM | GI50 (UO-31): 1230 nM | GI50 (BT-549): 282 nM | Activity (A-375 [5]): 5% | GI50 (HOP-62): 1410 nM
